# Assay results published in ChEMBL document CHEMBL4825737, “Design, synthesis, and biological evaluation of novel 6-(pyridin-3-yl) quinazolin-4(3H)-one derivatives as potential anticancer agents via PI3K inhibition” (Bioorg Med Chem, 2021).
# Assays:
# Assay type in all cases: functional, cell-based
# SH-SY5Y = test: Antiproliferative activity against human SH-SY5Y assessed as reduction in cell viability measured after 72 hrs by flow cytometry analysis
# Method in brief: (§1)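 Cells in RPMI 1640 with 10% FBS and penicillin/streptomycin/amphotericin B, seeded at 2.5–3 × 10⁴ per well. Grown adherent in fresh medium for 24 h, then exposed to a range of compound concentrations for 72 h. Living cell numbers counted by flow cytometry; IC50 calculated. Mean ± SD from three experiments.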
# [1] = Antiproliferative activity against human LM3 cells assessed as reduction in cell viability measured after 72 hrs by flow cytometry analysis; details: GILM3, 72 h; method in brief: as §1
# HCC827 = test: Antiproliferative activity against human HCC827 cells assessed as reduction in cell viability measured after 72 hrs by flow cytometry analysis; details: HCC827, 72 h; method in brief: as §1
# HEL = test: Antiproliferative activity against human HEL cells assessed as reduction in cell viability measured after 72 hrs by flow cytometry analysis; method in brief: as §1
# L02 = test: Antiproliferative activity against human HL7702 cells assessed as reduction in cell viability measured after 72 hrs by flow cytometry analysis; details: L02, 72 h; method in brief: as §1
IC50 (SH-SY5Y) [µM],IC50 (HCC827) [µM],SMILES,IC50 [1] [µM],IC50 (HEL) [µM],IC50 (L02) [µM]
> 40,29,CCCCC(=O)Nc1ccc(-c2ccc3ncn(CCN4CCOCC4)c(=O)c3c2)cn1,> 40,> 40,
> 40,> 40,CCC(=O)Nc1ccc(-c2ccc3ncn(Cc4ccc(C)cc4)c(=O)c3c2)cn1,> 40,> 40,
> 40,> 40,CC(C)(C)C(=O)Nc1ccc(-c2ccc3ncn(Cc4ccc5c(c4)OCO5)c(=O)c3c2)cn1,> 40,> 40,
35.4,32.2,CCCCC(=O)Nc1ccc(-c2ccc3ncn(Cc4ccc(C)cc4)c(=O)c3c2)cn1,> 40,18.8,
> 40,> 40,CCC(=O)Nc1ccc(-c2ccc3ncn(Cc4ccc5c(c4)OCO5)c(=O)c3c2)cn1,> 40,> 40,
> 40,29.2,Cc1ccc(Cn2cnc3ccc(-c4ccc(N(C(=O)c5ccccc5)C(=O)c5ccccc5)nc4)cc3c2=O)cc1,> 40,> 40,
3.72,1.2,CCCCn1cnc2ccc(-c3ccc(NC(=O)CC)nc3)cc2c1=O,2.49,2.83,10.9
> 40,> 40,CCC(=O)Nc1ccc(-c2ccc3ncn(CCN4CCOCC4)c(=O)c3c2)cn1,> 40,> 40,
